# Test results taken from paper PMC13065758 (Nature Communications, 2026).
# How the values were obtained:
# [1] = Plasma stability assay, mouse plasma; type: in vitro ADME
# Summary of the method: (§1)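 Test compound was spiked at 10 μM into human or mouse plasma and incubated at 37 °C with shaking for 0, 30 or 120 min. Proteins were precipitated with acetonitrile containing 1 μM chlorpropamide internal standard and removed by centrifugation. Analyte/internal-standard area ratios were measured by LC-MS/MS and expressed as percent remaining versus 0 min.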
# [2] = Plasma stability assay, human plasma; type: in vitro ADME
# Summary of the method: as §1
smiles,measurement,setting,value
CCN(CC)CCOC(=O)c1ccc(N)cc1 [Procaine],"remaining at 2 h, 10 μM",[1],3.13%
same,"remaining at 2 h, 10 μM",[2],0.03%
